pIC50: −log10 of the molar value.
Key:
[1] = tested on: Rattus norvegicus; test: Effect on in vivo accumulation of 5-HTP was measured in rat corpus striatum at 2.2 (umol/kg) dose; type: functional
How it was run: (§1)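 Rats not pretreated with reserpine received test drug (hydrochloride or hydrobromide salt) sc in the neck region 60 min before death. NSD 1015 decarboxylase inhibitor (100 mg/kg, i.e., 573 μmol/kg, ip) was given 30 min before decapitation. Brain was dissected on ice. Tissue was homogenized in 0.1 M perchloric acid with α-methyl-DOPA internal standard. Analytes were quantified by ion-pair reversed-phase HPLC-electrochemical detection. Values are means ± SEM, n = 3-7 per treated group.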

[2] = molecular target: T1, 5-hydroxytryptamine receptor 1A (Rattus norvegicus, UniProt P19327); test: Inhibitory activity tested in vitro at 5-hydroxytryptamine 1A receptor binding site in rat
T1 sequence (P19327 whole entry): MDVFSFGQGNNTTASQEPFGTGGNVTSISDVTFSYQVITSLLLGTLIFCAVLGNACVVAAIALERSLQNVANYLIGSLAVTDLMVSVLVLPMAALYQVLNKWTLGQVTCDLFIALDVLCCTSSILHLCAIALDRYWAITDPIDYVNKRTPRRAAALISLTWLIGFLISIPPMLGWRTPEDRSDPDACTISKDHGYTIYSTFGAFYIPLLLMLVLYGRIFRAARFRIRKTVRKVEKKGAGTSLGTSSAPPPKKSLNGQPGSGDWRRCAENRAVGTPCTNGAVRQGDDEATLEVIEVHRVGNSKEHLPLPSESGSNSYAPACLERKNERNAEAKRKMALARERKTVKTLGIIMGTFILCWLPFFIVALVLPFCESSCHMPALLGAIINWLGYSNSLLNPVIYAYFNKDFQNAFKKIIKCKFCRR
How it was run: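 Competition binding used rat brain membranes washed in 50 mM Tris-HCl pH 7.4, preincubated 10 min at 37 °C to remove 5-HT, and used at 10 mg wet tissue/mL. Assay: 1 nM [3H]-8-OH-DPAT, 3 mM CaCl2, 100 µM pargyline, 15 min at 37 °C, then filtration on PEI-treated filters. Nonspecific binding was set with 10 µM 5-HT. IC50 came from four-parameter logistic regression, mean ± SEM of N experiments.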

[3] = tested on: Rattus norvegicus; test: Effect on in vivo accumulation of DOPA was measured in rat corpus striatum at 2.2 (umol/kg) dose; type: functional; how it was run: as §1
[4] = tested on: Rattus norvegicus; test: Effect on in vivo accumulation of DOPA was measured in rat corpus striatum at 22(Micromol/kg) dose; type: functional; how it was run: as §1
[5] = tested on: Rattus norvegicus; test: Effect on in vivo accumulation of 5-HTP was measured in rat limbic system at 2.2 (umol/kg) dose; type: functional; how it was run: as §1
[6] = tested on: Rattus norvegicus; test: Effect on in vivo accumulation of DOPA was measured in rat limbic system at 22(Micromol/kg) dose; type: functional; how it was run: as §1
[7] = tested on: Rattus norvegicus; test: Effect on in vivo accumulation of […] was measured in rat corpus striatum at 22(Micromol/kg) dose; type: functional; how it was run: as §1
[8] = tested on: Rattus norvegicus; test: Effect on in vivo accumulation of 5-HTP was measured in rat limbic system at 22(Micromol/kg) dose; type: functional; how it was run: as §1
[9] = tested on: Rattus norvegicus; test: Effect on in vivo accumulation of DOPA was measured in rat limbic system at 2.2 (umol/kg) dose; type: functional; how it was run: as §1
[10] = tested on: Rattus norvegicus; test: Effect on in vivo accumulation of 5-HTP was measured in rat corpus striatum at 22(umol/kg) dose; type: functional; how it was run: as §1
[11] = tested on: Rattus norvegicus; test: Effect on in vivo accumulation of dopamine(DA) was measured in rat limbic system at 22(Micromol/kg) dose; type: functional
How it was run: (§2)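 Non-reserpinized rats got the test drug sc in the neck (5 mL/kg) 60 min before death, and NSD 1015 (573 µmol/kg ip) 30 min before death. After decapitation, the limbic system was dissected on ice, frozen and homogenized in 0.1 M perchloric acid with α-methyl-DOPA internal standard. DA was measured by ion-pair reversed-phase HPLC with electrochemical detection. Data are mean ± SEM (controls n=17-19, treated 3-7), analysed by ANOVA/Dunnett.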

[12] = tested on: Rattus norvegicus; test: Effect on in vivo accumulation of dopamine(DA) was measured in rat limbic system at 2.2 (umol/kg) dose; type: functional; how it was run: as §2
[13] = tested on: Rattus norvegicus; test: Effect on in vivo accumulation of […] was measured in rat corpus striatum at 2.2 (umol/kg) dose; type: functional; how it was run: as §1
[14] = tested on: Rattus norvegicus; test: Effect on in vivo accumulation of dopamine(DA) was measured in rat limbic system at 50(Micromol/kg) dose; type: functional; how it was run: as §2
[15] = tested on: Rattus norvegicus; test: Effect on in vivo accumulation of DOPA was measured in rat limbic system at 25(Micromol/kg) dose; type: functional; how it was run: as §1
[16] = tested on: Rattus norvegicus; test: Effect on in vivo accumulation of 5-HTP was measured in rat limbic system at 2.5 (umol/kg) dose; type: functional; how it was run: as §1
[17] = tested on: Rattus norvegicus; test: Effect on in vivo accumulation of 5-HTP was measured in rat corpus striatum at 2.5(umol/kg) dose; type: functional; how it was run: as §1
[18] = tested on: Rattus norvegicus; test: Effect on in vivo accumulation of […] was measured in rat corpus striatum at 50(Micromol/kg) dose; type: functional; how it was run: as §1
[19] = tested on: Rattus norvegicus; test: Effect on in vivo accumulation of 5-HTP was measured in rat limbic system at 50(Micromol/kg) dose; type: functional; how it was run: as §1
[20] = tested on: Rattus norvegicus; test: Effect on in vivo accumulation of 5-HTP was measured in rat corpus striatum at 50(umol/kg) dose; type: functional; how it was run: as §1
[21] = tested on: Rattus norvegicus; test: Effect on in vivo accumulation of DOPA was measured in rat corpus striatum at 50(Micromol/kg) dose; type: functional; how it was run: as §1
[22] = tested on: Rattus norvegicus; test: Effect on in vivo accumulation of DOPA was measured in rat limbic system at 2.5 (umol/kg) dose; type: functional; how it was run: as §1
[23] = tested on: Rattus norvegicus; test: Effect on in vivo accumulation of DOPA was measured in rat corpus striatum at 25(Micromol/kg) dose; type: functional; how it was run: as §1
[24] = tested on: Rattus norvegicus; test: Effect on in vivo accumulation of dopamine(DA) was measured in rat limbic system at 25(Micromol/kg) dose; type: functional; how it was run: as §2
[25] = tested on: Rattus norvegicus; test: Effect on in vivo accumulation of DOPA was measured in rat corpus striatum at 2.5 (umol/kg) dose; type: functional; how it was run: as §1
[26] = tested on: Rattus norvegicus; test: Effect on in vivo accumulation of 5-HTP was measured in rat limbic system at 25(Micromol/kg) dose; type: functional; how it was run: as §1
[27] = tested on: Rattus norvegicus; test: Effect on in vivo accumulation of 5-HTP was measured in rat corpus striatum at 25 (umol/kg) dose; type: functional; how it was run: as §1
[28] = tested on: Rattus norvegicus; test: Effect on in vivo accumulation of dopamine(DA) was measured in rat limbic system at 2.5 (umol/kg) dose; type: functional; how it was run: as §2
[29] = tested on: Rattus norvegicus; test: Effect on in vivo accumulation of […] was measured in rat corpus striatum at 25(Micromol/kg) dose; type: functional; how it was run: as §1
[30] = tested on: Rattus norvegicus; test: Effect on in vivo accumulation of DOPA was measured in rat limbic system at 50(Micromol/kg) dose; type: functional; how it was run: as §1
[31] = tested on: Rattus norvegicus; test: Effect on in vivo accumulation of […] was measured in rat corpus striatum at 2.5 (umol/kg) dose; type: functional; how it was run: as §1

## CCCN(CCC)[C@H]1Cc2c(O)cccc2C[C@@H]1C (stereo in doubt; (+)-11)
[1]
  Activity: 87.3 ng/g
[2]
  pIC50: 7.22
[3]
  Activity: 1008 ng/g
[4]
  Activity: 959 ng/g
[5]
  Activity: 144 ng/g
[6]
  Activity: 400 ng/g
[7]
  Activity: <4089 ng/g
[8]
  Activity: <89.5 ng/g
[9]
  Activity: 389 ng/g
[10]
  Activity: <56.4 ng/g
[11]
  Activity: <839 ng/g
[12]
  Activity: 1067 ng/g
[13]
  Activity: 5158 ng/g

## CCCN(CCC)[C@H]1Cc2c(O)cccc2C[C@H]1C (stereo in doubt; (-)-15)
[14]
  Activity: 1065 ng/g
[15]
  Activity: <521 ng/g
[16]
  Activity: 163 ng/g
[17]
  Activity: 96.6 ng/g
[18]
  Activity: 5282 ng/g
[19]
  Activity: <88.3 ng/g
[20]
  Activity: <45.8 ng/g
[2]
  pIC50: 6.31
[21]
  Activity: 1001 ng/g
[22]
  Activity: <463 ng/g
[23]
  Activity: 1241 ng/g
[24]
  Activity: 1094 ng/g
[25]
  Activity: 1080 ng/g
[26]
  Activity: <120 ng/g
[27]
  Activity: <65.4 ng/g
[28]
  Activity: 1133 ng/g
[29]
  Activity: 4751 ng/g
[30]
  Activity: 396 ng/g
[31]
  Activity: 4439 ng/g

From ChEMBL document CHEMBL1124127, “Central dopaminergic and 5-hydroxytryptaminergic effects of C3-methylated derivatives of 8-hydroxy-2-(di-n-propylamino)tetralin” (J Med Chem, 1988)
